{
  "source": "ChEMBL document CHEMBL1629616",
  "about": "(Antimicrob Agents Chemother, 2009)",
  "key": {"Cytochrome P450 2B6 [1]": {"target": "T1, Cytochrome P450 2B6 (Homo sapiens, UniProt P20813)", "T1 sequence (P20813 whole entry)": "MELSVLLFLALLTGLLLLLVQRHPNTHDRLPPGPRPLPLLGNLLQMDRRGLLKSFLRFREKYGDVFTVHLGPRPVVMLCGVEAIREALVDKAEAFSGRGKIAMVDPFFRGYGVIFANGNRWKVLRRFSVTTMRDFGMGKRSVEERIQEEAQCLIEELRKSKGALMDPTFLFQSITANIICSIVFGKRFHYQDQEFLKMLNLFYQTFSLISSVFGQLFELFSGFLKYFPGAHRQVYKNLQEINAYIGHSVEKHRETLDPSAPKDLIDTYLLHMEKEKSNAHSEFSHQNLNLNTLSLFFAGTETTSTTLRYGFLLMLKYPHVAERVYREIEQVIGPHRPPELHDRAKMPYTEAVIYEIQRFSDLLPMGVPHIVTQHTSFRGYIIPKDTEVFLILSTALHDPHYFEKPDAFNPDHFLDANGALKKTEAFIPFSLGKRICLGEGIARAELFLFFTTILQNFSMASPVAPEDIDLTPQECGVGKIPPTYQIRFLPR", "test": "Inhibition of CYP2B6 in human liver microsomes at 10 uM preincubated for 5 to 30 mins", "assay_type": "ADME, Microsome", "how_it_was_run": "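Efavirenz (final 100 μM) then added and incubated 10 min with cofactors. Activity compared with 0-min controls lacking inhibitor and NADPH.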"}, "CYP2A6": {"target": "T2, CYP2A6 (Homo sapiens, UniProt P11509)", "T2 sequence (P11509 whole entry)": "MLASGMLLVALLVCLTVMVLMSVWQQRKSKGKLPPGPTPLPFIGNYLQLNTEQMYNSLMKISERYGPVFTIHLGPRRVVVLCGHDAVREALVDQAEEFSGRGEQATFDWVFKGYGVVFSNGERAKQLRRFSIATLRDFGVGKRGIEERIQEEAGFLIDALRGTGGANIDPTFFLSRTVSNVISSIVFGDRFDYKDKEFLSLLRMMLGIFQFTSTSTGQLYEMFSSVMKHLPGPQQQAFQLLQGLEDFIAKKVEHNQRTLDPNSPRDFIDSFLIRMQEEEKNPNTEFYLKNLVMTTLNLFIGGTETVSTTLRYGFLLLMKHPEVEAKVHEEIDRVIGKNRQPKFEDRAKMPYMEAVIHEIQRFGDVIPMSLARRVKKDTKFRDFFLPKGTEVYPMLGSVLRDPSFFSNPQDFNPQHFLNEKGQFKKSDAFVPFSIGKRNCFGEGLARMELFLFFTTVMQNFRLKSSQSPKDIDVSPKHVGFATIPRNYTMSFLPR", "test": "Inhibition of CYP2A6 in human liver microsomes assessed as coumarin 7-hydroxylation at 100 uM after 15 mins", "assay_type": "ADME, Microsome", "details": "probe coumarin (7-hydroxylation); call rule not given here"}, "CYP3A": {"target": "CYP3A (Homo sapiens, UniProt P08684+P20815+P24462+Q9HB55)", "test": "Inhibition of CYP3A in human liver microsomes assessed as midazolam 1'- hydroxylation after 5 mins", "assay_type": "ADME, Microsome", "details": "probe midazolam (1'-hydroxylation)", "how_it_was_run": "(§1)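 1′-Hydroxymidazolam measured by HPLC-UV at 230 nm with desmethyldiazepam internal standard. IC50 from log concentration versus percent activity remaining.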"}, "CYP1A2": {"target": "T3, CYP1A2 (Homo sapiens, UniProt P05177)", "T3 sequence (P05177 whole entry)": "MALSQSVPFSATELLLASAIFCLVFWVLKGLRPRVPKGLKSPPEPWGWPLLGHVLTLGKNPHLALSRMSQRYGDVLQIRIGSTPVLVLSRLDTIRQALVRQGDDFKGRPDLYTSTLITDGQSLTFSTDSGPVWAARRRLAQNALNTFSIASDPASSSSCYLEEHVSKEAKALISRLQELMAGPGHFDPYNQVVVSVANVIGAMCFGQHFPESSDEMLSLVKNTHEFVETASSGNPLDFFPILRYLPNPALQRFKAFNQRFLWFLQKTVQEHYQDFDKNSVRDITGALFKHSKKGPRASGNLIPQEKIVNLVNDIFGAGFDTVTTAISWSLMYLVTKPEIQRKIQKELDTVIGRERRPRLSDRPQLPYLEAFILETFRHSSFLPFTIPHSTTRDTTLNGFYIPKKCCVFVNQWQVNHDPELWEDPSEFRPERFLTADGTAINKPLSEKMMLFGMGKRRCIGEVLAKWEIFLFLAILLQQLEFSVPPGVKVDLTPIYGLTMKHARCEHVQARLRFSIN", "test": "Inhibition of CYP1A2 in human liver microsomes assessed as phenacetin O-deethylation at 100 uM after 30 mins", "assay_type": "ADME, Microsome", "details": "probe phenacetin (O-deethylation)"}, "Cytochrome P450 2B6 [2]": {"target": "T1, Cytochrome P450 2B6", "test": "Inhibition of CYP2B6 in human liver microsomes assessed as efavirenz 8-hydroxylation after 10 mins", "assay_type": "ADME, Microsome", "how_it_was_run": "(§2)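 Ethyl acetate extraction under alkaline pH; 8-hydroxyefavirenz measured by HPLC-UV at 245 nm with ritonavir internal standard. IC50 from log concentration versus percent activity remaining.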"}, "Cytochrome P450 2B6 [3]": {"target": "T1, Cytochrome P450 2B6", "test": "Inhibition of CYP2B6 in human liver microsomes assessed as bupropion 4-hydroxylation after 15 mins"}, "Cytochrome P450 2B6 [4]": {"target": "T1, Cytochrome P450 2B6", "test": "Inhibition of CYP2B6 in human liver microsomes using 8-hydroxyefavirenz as probe after 10 mins", "assay_type": "ADME, Microsome"}, "[5]": {"test": "Inhibition of CYP3A using midazolam as probe", "assay_type": "ADME", "how_it_was_run": "as §1"}, "Cytochrome P450 2B6 [6]": {"target": "T1, Cytochrome P450 2B6", "test": "Inhibition of human CYP2B6 expressed in baculovirus assessed as voriconazole N-oxide formation", "assay_type": "ADME"}, "CYP2C8": {"target": "T4, CYP2C8 (Homo sapiens, UniProt P10632)", "T4 sequence (P10632 whole entry)": "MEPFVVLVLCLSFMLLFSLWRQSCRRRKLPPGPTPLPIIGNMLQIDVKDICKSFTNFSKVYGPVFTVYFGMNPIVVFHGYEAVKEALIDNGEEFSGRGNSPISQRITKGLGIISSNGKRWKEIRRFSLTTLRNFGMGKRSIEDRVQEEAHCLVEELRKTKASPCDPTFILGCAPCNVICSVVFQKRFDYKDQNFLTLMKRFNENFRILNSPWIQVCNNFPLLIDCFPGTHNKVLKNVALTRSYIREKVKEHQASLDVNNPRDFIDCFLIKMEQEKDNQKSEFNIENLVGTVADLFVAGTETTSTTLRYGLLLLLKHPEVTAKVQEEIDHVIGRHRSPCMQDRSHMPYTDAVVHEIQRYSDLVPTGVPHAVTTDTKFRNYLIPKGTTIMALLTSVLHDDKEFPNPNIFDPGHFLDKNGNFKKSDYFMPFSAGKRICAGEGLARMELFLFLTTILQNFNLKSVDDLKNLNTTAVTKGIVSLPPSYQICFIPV", "test": "Inhibition of CYP2C8 in human liver microsomes assessed as amodiquine N-deethylation at 100 uM after 15 mins", "assay_type": "ADME, Microsome", "details": "probe amodiquine (N-deethylation)"}, "[7]": {"test": "Inhibition of CYP3A using nifedipine as probe", "assay_type": "ADME"}, "[8]": {"test": "Inhibition of CYP3A using testosterone as probe", "assay_type": "ADME"}, "Cytochrome P450 2B6 [9]": {"target": "T1, Cytochrome P450 2B6", "test": "Inhibition of CYP2B6 in human liver microsomes assessed as 8-hydroxyefavirenz 14-hydroxylation after 10 mins", "assay_type": "ADME, Microsome"}, "Cytochrome P450 2B6 [10]": {"target": "T1, Cytochrome P450 2B6", "test": "Inhibition of CYP2B6 in human liver microsomes assessed as efavirenz 8-hydroxylation at 10 uM after 60 mins", "assay_type": "ADME, Microsome", "details": "1 h"}, "Cytochrome P450 2B6 [11]": {"target": "T1, Cytochrome P450 2B6", "test": "Inhibition of CYP2B6 in human liver microsomes assessed as efavirenz 8-hydroxylation after 10 mins by Dixon plot analysis", "assay_type": "ADME, Microsome", "how_it_was_run": "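8-Hydroxyefavirenz measured by HPLC-UV. Ki from nonlinear regression to competitive, noncompetitive and uncompetitive models, chosen using Dixon plots.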"}, "Cytochrome P450 2B6 [12]": {"target": "T1, Cytochrome P450 2B6", "test": "Inhibition of CYP2B6 in human liver microsomes assessed as bupropion 4-hydroxylation after 15 mins by Dixon plot analysis", "assay_type": "ADME, Microsome"}, "Cytochrome P450 2B6 [13]": {"target": "T1, Cytochrome P450 2B6", "test": "Inhibition of CYP2B6 in human liver microsomes using bupropion as probe after 15 mins"}, "Cytochrome P450 2B6 [14]": {"target": "T1, Cytochrome P450 2B6", "test": "Inhibition of CYP2B6 in human liver microsomes using efavirenz as probe after 10 mins", "assay_type": "ADME, Microsome", "how_it_was_run": "as §2"}, "[15]": {"test": "Inhibition of CYP3A using felodipine as probe", "assay_type": "ADME"}, "Cytochrome P450 2B6 [16]": {"target": "T1, Cytochrome P450 2B6", "test": "Inhibition of CYP2B6 in human liver microsomes assessed as metabolite formation at 10 uM preincubated for 60 mins", "assay_type": "ADME, Microsome"}, "CYP2D6": {"target": "CYP2D6 (Homo sapiens, UniProt P10635)", "sequence (P10635 whole entry)": "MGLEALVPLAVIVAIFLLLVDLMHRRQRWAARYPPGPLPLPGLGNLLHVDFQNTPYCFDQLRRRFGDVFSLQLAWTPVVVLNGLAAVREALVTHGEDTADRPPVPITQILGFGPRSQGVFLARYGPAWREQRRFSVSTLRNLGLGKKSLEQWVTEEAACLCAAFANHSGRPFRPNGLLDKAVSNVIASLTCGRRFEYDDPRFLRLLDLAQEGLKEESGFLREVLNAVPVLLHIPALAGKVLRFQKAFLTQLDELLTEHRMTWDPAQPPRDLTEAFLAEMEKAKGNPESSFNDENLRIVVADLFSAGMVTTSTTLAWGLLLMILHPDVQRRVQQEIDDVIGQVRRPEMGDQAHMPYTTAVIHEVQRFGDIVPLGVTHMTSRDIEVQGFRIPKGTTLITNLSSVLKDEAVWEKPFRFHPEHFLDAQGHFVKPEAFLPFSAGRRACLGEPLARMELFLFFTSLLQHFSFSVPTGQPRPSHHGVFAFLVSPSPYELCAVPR", "test": "Inhibition of CYP2D6 in human liver microsomes assessed as dextromethorphan O-demethylation at 100 uM after 30 mins", "assay_type": "ADME, Microsome", "details": "probe dextromethorphan (O-demethylation)"}},
  "data": [
    {"smiles": "C[C@@H](c1ncncc1F)[C@](O)(Cn1cncn1)c1ccc(F)cc1F", "note": "[VORICONAZOLE]", "values": [
      {"measurement": "inhibition (INH)", "setting": "Cytochrome P450 2B6 [1]", "result": "Not Active"},
      {"measurement": "inhibition at 0.25 h, 100 µM", "setting": "CYP2A6", "result": "< 25", "unit": "%"},
      {"measurement": "IC50 at 5 min", "setting": "CYP3A", "result": 2900, "unit": "nM"},
      {"measurement": "inhibition at 0.5 h, 100 µM", "setting": "CYP1A2", "result": "< 25", "unit": "%"},
      {"measurement": "IC50", "setting": "Cytochrome P450 2B6 [2]", "result": 1710, "unit": "nM"},
      {"measurement": "IC50", "setting": "Cytochrome P450 2B6 [3]", "result": 1190, "unit": "nM"},
      {"measurement": "IC50", "setting": "Cytochrome P450 2B6 [4]", "result": 790, "unit": "nM"},
      {"measurement": "IC50", "setting": "[5]", "result": 10500, "unit": "nM"},
      {"measurement": "IC50", "setting": "Cytochrome P450 2B6 [6]", "result": 12200, "unit": "nM"},
      {"measurement": "inhibition at 0.25 h, 100 µM", "setting": "CYP2C8", "result": "< 25", "unit": "%"},
      {"measurement": "IC50", "setting": "[7]", "result": 10500, "unit": "nM"},
      {"measurement": "IC50", "setting": "[8]", "result": 54000, "unit": "nM"},
      {"measurement": "IC50", "setting": "Cytochrome P450 2B6 [9]", "result": 790, "unit": "nM"},
      {"measurement": "inhibition (INH)", "setting": "Cytochrome P450 2B6 [10]", "result": "Not Active"},
      {"measurement": "Ki", "setting": "Cytochrome P450 2B6 [11]", "result": 400, "unit": "nM"},
      {"measurement": "Ki", "setting": "Cytochrome P450 2B6 [12]", "result": 340, "unit": "nM"},
      {"measurement": "IC50", "setting": "Cytochrome P450 2B6 [13]", "result": 1190, "unit": "nM"},
      {"measurement": "IC50", "setting": "Cytochrome P450 2B6 [14]", "result": 1710, "unit": "nM"},
      {"measurement": "IC50", "setting": "[15]", "result": 50000, "unit": "nM"},
      {"measurement": "inhibition (INH)", "setting": "Cytochrome P450 2B6 [16]", "result": "Active"},
      {"measurement": "inhibition at 0.5 h, 100 µM", "setting": "CYP2D6", "result": "< 25", "unit": "%"}
    ]}
  ]
}
